Measured values published in ChEMBL document CHEMBL3525900, “Pharmacokinetics, distribution, and metabolism of [14C]sunitinib in rats, monkeys, and humans” (Drug Metab Dispos, 2012).

Columns and labels:
[1] = Drug concentration in female Lister Hooded pigmented rat thyroid gland assessed as radioactivity per gram of tissue at 20 mg/kg administered as single dose via gastric gavage measured after 24 hrs by autoradiographic analysis; assay type: ADME, organism-based; set-up: dose 20 mg/kg, dosed compound name [14C]Sunitinib; details: in vivo, po
In short: (§1)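 Lister Hooded (pigmented) rats, ca 7-8 weeks old, acclimated 7 days, given [14C]sunitinib L-malate by gastric gavage at 20 mg/kg (15 mg freebase/kg, 100 µCi/kg). One male and one female killed by CO2 at 24, 72, 168 and 336 h. Carcasses frozen in solid CO2/hexane and embedded in frozen cellulose. 30 µm sagittal cryosections were freeze-dried. Tissue radioactivity measured by quantitative whole-body autoradiography against calibration standards, with background subtracted.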

[2] = Drug concentration in female albino rat bone marrow assessed as radioactivity per gram of tissue at 20 mg/kg administered as single dose via gastric gavage measured after 3 hrs by autoradiographic analysis; assay type: ADME, organism-based; set-up: dose 20 mg/kg, dosed compound name [14C]Sunitinib; details: in vivo, po
In short: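 Sprague Dawley (albino) and Lister Hooded (pigmented) rats, ca 7-8 weeks old, 179-310 g, acclimated 7 days. Single gavage dose of [14C]sunitinib L-malate (15 mg freebase/kg, 100 µCi/kg). One male and one female killed by CO2 per time point: albino at 3, 6, 24, 72, 168 h; pigmented at 24, 72, 168, 336 h. Carcasses frozen in solid CO2/hexane, 30 µm sagittal sections freeze-dried. Tissue radioactivity read by quantitative whole-body autoradiography against regression of standards, mean background subtracted.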

[3] = system: Homo sapiens; assay: Tmax as total radioactivity in human plasma at 50 mg, po administered as single dose measured up to 24 hrs by LC/MS/MS analysis; assay type: ADME, organism-based; set-up: dosed compound name [14C]Sunitinib; details: in vivo
[4] = system: Liver; assay: Drug concentration in female albino rat liver assessed as radioactivity per gram of tissue at 20 mg/kg administered as single dose via gastric gavage measured after 24 hrs by autoradiographic analysis; assay type: ADME, organism-based; set-up: dose 20 mg/kg, dosed compound name [14C]Sunitinib; details: in vivo, po
In short: (§2)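 Sprague Dawley albino rats, ca 7-8 weeks old, dosed once by gastric gavage with [14C]sunitinib L-malate (15 mg freebase/kg, 100 µCi/kg). One male and one female killed by CO2 at 3, 6, 24, 72 and 168 h. Carcasses frozen in solid CO2/hexane, embedded and cut into 30 µm sagittal sections, then freeze-dried. Radioactivity quantified by whole-body autoradiography against standards by regression, background subtracted.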

[5] = Drug concentration in male albino rat testis assessed as radioactivity per gram of tissue at 20 mg/kg administered as single dose via gastric gavage measured after 6 hrs by autoradiographic analysis; assay type: ADME, organism-based; set-up: dose 20 mg/kg, dosed compound name [14C]Sunitinib; details: in vivo, po
[6] = system: Homo sapiens; assay: Apparent oral clearance as total radioactivity in human plasma at 50 mg, po administered as single dose measured up to 24 hrs by LC/MS/MS analysis; assay type: ADME, organism-based; set-up: dosed compound name [14C]Sunitinib; details: in vivo
[7] = Drug recovery in urine of human at 50 mg, po administered as single dose during 0 to 504 hrs by liquid scintillation counting; assay type: ADME, organism-based; set-up: dosed compound name [14C]Sunitinib; details: in vivo
[8] = system: Rattus norvegicus; assay: Cmax as total radioactivity in female Sprague-Dawley rat plasma at 15 mg/kg, po administered as single dose by LC/MS/MS analysis; assay type: ADME, organism-based; set-up: dose 15 mg/kg, dosed compound name [14C]Sunitinib, route oral; details: in vivo
In short: (§3)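 Single dose of [14C]sunitinib L-malate as free base, 50 µCi/kg. IV dose was 5 mg/kg by tail vein in 5 females. Oral dose was 15 mg/kg by gavage in 3 females and 3 males. Total radioactivity was by scintillation counting. […] Cmax was read from raw data, t½ by log-linear regression, AUC by linear trapezoidal rule.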

[9] = system: Cynomolgus monkey; assay: Drug recovery in cage residue of male cynomolgus monkey at 6 mg/kg, po administered as single dose during 0 to 336 hrs by liquid scintillation counting; assay type: ADME, organism-based, Macaca fascicularis; set-up: dose 6 mg/kg, dosed compound name [14C]Sunitinib, route oral; details: in vivo
[10] = system: Homo sapiens; assay: Terminal half life as total radioactivity in human plasma at 50 mg, po administered as single dose measured up to 24 hrs by LC/MS/MS analysis; assay type: ADME, organism-based; set-up: dosed compound name [14C]Sunitinib; details: in vivo
[11] = system: Heart; assay: Drug concentration in male Lister Hooded pigmented rat heart assessed as radioactivity per gram of tissue at 20 mg/kg administered as single dose via gastric gavage measured after 168 hrs by autoradiographic analysis; assay type: ADME, organism-based; set-up: dose 20 mg/kg, dosed compound name [14C]Sunitinib; details: in vivo, po
[12] = Drug concentration in male albino rat lymph node assessed as radioactivity per gram of tissue at 20 mg/kg administered as single dose via gastric gavage measured after 6 hrs by autoradiographic analysis; assay type: ADME, organism-based; set-up: dose 20 mg/kg, dosed compound name [14C]Sunitinib; details: in vivo, po
[13] = Drug concentration in female albino rat lymph node assessed as radioactivity per gram of tissue at 20 mg/kg administered as single dose via gastric gavage measured after 6 hrs by autoradiographic analysis; assay type: ADME, organism-based; set-up: dose 20 mg/kg, dosed compound name [14C]Sunitinib; details: in vivo, po; in short: as §2
[14] = Drug concentration in male albino rat testis assessed as radioactivity per gram of tissue at 20 mg/kg administered as single dose via gastric gavage measured after 24 hrs by autoradiographic analysis; assay type: ADME, organism-based; set-up: dose 20 mg/kg, dosed compound name [14C]Sunitinib; details: in vivo, po
[15] = Drug concentration in female Lister Hooded pigmented rat lachrymal gland assessed as radioactivity per gram of tissue at 20 mg/kg administered as single dose via gastric gavage measured after 24 hrs by autoradiographic analysis; assay type: ADME, organism-based; set-up: dose 20 mg/kg, dosed compound name [14C]Sunitinib; details: in vivo, po; in short: as §1
[16] = system: Adrenal; assay: Drug concentration in female albino rat adrenal assessed as radioactivity per gram of tissue at 20 mg/kg administered as single dose via gastric gavage measured after 72 hrs by autoradiographic analysis; assay type: ADME, organism-based; set-up: dose 20 mg/kg, dosed compound name [14C]Sunitinib; details: in vivo, po
In short: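 Sprague Dawley (albino) rats, ca 7-8 weeks old, received a single gastric-gavage dose of [14C]sunitinib L-malate at 20 mg/kg (15 mg freebase/kg, 100 µCi/kg). One animal per sex killed by CO2 at 3, 6, 24, 72 and 168 h, then frozen in CO2/hexane. 30 µm sagittal sections were cut and freeze-dried. Radioactivity per gram quantified by whole-body autoradiography using regression against standards. LOQ 0.04–0.06 µg freebase equiv/g.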

[17] = Drug recovery in feces of female Sprague-Dawley rat at 5 mg/kg, iv administered as single dose during 0 to 72 hrs by liquid scintillation counting; assay type: ADME, organism-based; set-up: dose 5 mg/kg, dosed compound name [14C]Sunitinib, route intravenous; details: in vivo
[18] = Drug concentration in male albino rat pituitary gland assessed as radioactivity per gram of tissue at 20 mg/kg administered as single dose via gastric gavage measured after 6 hrs by autoradiographic analysis; assay type: ADME, organism-based; set-up: dose 20 mg/kg, dosed compound name [14C]Sunitinib; details: in vivo, po
[19] = system: Zone of skin; assay: Drug concentration in female Lister Hooded pigmented rat abdomen skin assessed as radioactivity per gram of tissue at 20 mg/kg administered as single dose via gastric gavage measured after 24 hrs by autoradiographic analysis; assay type: ADME, organism-based; set-up: dose 20 mg/kg, dosed compound name [14C]Sunitinib; details: in vivo, po
In short: (§4)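 Pigmented Lister Hooded rats, 7-8 weeks old, received [14C]sunitinib L-malate by gavage at 20 mg/kg (15 mg freebase/kg, 100 µCi/kg). One rat per sex was killed by CO2 at each of 24, 72, 168 and 336 h. Carcasses were frozen in solid CO2/hexane and cut into 30 µm sagittal sections, then freeze-dried. Tissue radioactivity was quantified by whole-body autoradiography calibrated against standards by regression (LOQ 0.04–0.06 µg eq/g).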

[20] = system: Rattus norvegicus; assay: Total drug recovery in female Sprague-Dawley rat at 5 mg/kg, iv administered as single dose during 0 to 72 hrs by liquid scintillation counting; assay type: ADME, organism-based; set-up: dose 5 mg/kg, dosed compound name [14C]Sunitinib, route intravenous; details: in vivo
[21] = system: Liver; assay: Drug concentration in male Lister Hooded pigmented rat liver assessed as radioactivity per gram of tissue at 20 mg/kg administered as single dose via gastric gavage measured after 168 hrs by autoradiographic analysis; assay type: ADME, organism-based; set-up: dose 20 mg/kg, dosed compound name [14C]Sunitinib; details: in vivo, po
[22] = system: Zone of skin; assay: Drug concentration in female Lister Hooded pigmented rat abdomen skin assessed as radioactivity per gram of tissue at 20 mg/kg administered as single dose via gastric gavage measured after 72 hrs by autoradiographic analysis; assay type: ADME, organism-based; set-up: dose 20 mg/kg, dosed compound name [14C]Sunitinib; details: in vivo, po; in short: as §4
[23] = system: Rattus norvegicus; assay: Apparent terminal half life as total radioactivity in male Sprague-Dawley rat plasma at 15 mg/kg, po administered as single dose by LC/MS/MS analysis; assay type: ADME, organism-based; set-up: dose 15 mg/kg, dosed compound name [14C]Sunitinib, route oral; details: in vivo; in short: as §3
[24] = system: Large intestine; assay: Drug concentration in male albino rat large intestine assessed as radioactivity per gram of tissue at 20 mg/kg administered as single dose via gastric gavage measured after 24 hrs by autoradiographic analysis; assay type: ADME, organism-based; set-up: dose 20 mg/kg, dosed compound name [14C]Sunitinib; details: in vivo, po

Work on `CCN(CC)CCNC(=O)c1c(C)[nH]c(/[14CH]=C2\C(=O)Nc3ccc(F)cc32)c1C.O=C(O)C[C@H](O)C(=O)O` yielded a Radiolabel recovery [1] of 0.64 ugequiv, a Radiolabel recovery [2] of 10.64 ugequiv and a Tmax [3] of 8 h. The Radiolabel recovery [4] was 2.8 ugequiv, the Radiolabel recovery [5] was 0.9 ugequiv and the CL/F [6] was 23.5 L/h. For the same compound, the Radiolabel recovery [7] was 16%, the Cmax [8] was 2926 ngequiv/ml and the Radiolabel recovery [9] was 1.9%. For the same compound, the “beta t1/2” value [10] was 28.2 h, the Radiolabel recovery [11] was 0.06 ugequiv and the Radiolabel recovery [12] was 11.26 ugequiv. For the same compound, the Radiolabel recovery [13] was 14.48 ugequiv, the Radiolabel recovery [14] was 2.8 ugequiv and the Radiolabel recovery [15] was 2.05 ugequiv. For the same compound, the Radiolabel recovery [16] was 1.52 ugequiv, the Radiolabel recovery [17] was 77.2% and the Radiolabel recovery [18] was 22.94 ugequiv. It also gave a Radiolabel recovery [19] of 3.23 ugequiv, a Radiolabel recovery [20] of 87.4% and a Radiolabel recovery [21] of 0.06 ugequiv. For the same compound, the Radiolabel recovery [22] was 0.26 ugequiv, the t1/2 lambda z [23] was 9 h and the Radiolabel recovery [24] was 1.5 ugequiv.
